Measured values as given in ChEMBL document CHEMBL4346661, “Design, synthesis and evaluation of novel diaryl-1,5-diazoles derivatives bearing morpholine as potent dual COX-2/5-LOX inhibitors and antitumor agents” (Eur J Med Chem, 2019).
Active and inactive are the calls of the source. The rule behind the calls is not given here.

Tests used:
B16-F10 [1] = assay: Induction of apoptosis in mouse B16F10 cells assessed as early apoptosis cells at 25 uM incubated for 48 hrs by Annexin-V-FITC/propidium iodide staining-based flow cytometric analysis (reference value: 2.93%); format: functional
Method in brief: (§1)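 F10 cells were exposed to 0, 3.125, 6.25, 12.5 or 25 µM for 48 h. Cells were stained with Annexin V/PI and read by flow cytometry. Data are mean ± SD of three independent experiments.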

[2] = Metabolic stability in mouse B16F10 cells implanted in nude mouse plasma assessed as peak time at 40 mg/kg, ip measured after 24 to 48 hrs by HPLC analysis; format: ADME, organism-based; conditions: in vivo
Method in brief: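 Tumor-bearing nude mice dosed intraperitoneally. Blood was taken from the eye 24 h later and centrifuged to plasma. The plasma was extracted with ethyl acetate and analysed by HPLC for compound peak retention time.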

B16-F10 [3] = assay: Induction of apoptosis in mouse B16F10 cells assessed as necrosis cells at 3.125 uM incubated for 48 hrs in presence of apoptosis inhibitor z-VAD-fmk by Annexin-V-FITC/propidium iodide staining-based flow cytometric analysis (reference value: 0.558%); format: functional
B16-F10 [4] = assay: Induction of cell cycle arrest in mouse B16F10 cells assessed as cell accumulation at S phase at 6.25 uM incubated for 48 hrs by propidium iodide staining-based flow cytometric analysis (reference value: 14.16%); format: functional
B16-F10 [5] = assay: Induction of apoptosis in mouse B16F10 cells assessed as viable cells at 6.25 uM incubated for 48 hrs by Annexin-V-FITC/propidium iodide staining-based flow cytometric analysis (reference value: 94%); format: functional; conditions: B16-F10, 48 h, read-out: Activity; method in brief: as §1
B16-F10 [6] = assay: Antitumor activity against mouse B16F10 cells implanted in nude mouse assessed as tumor weight at 40 mg/kg, ip administered once per 2 days for 14 days by caliper method (reference value: 1.24g); format: functional
Method in brief: (§2)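 Nude mice were given 5×10^6 F10 cells subcutaneously in the right flank. At about 100 mm3, 24 mice were randomized into four groups of vehicle or compound. Dosing was intraperitoneal every two days for two weeks. Tumor volume was recorded every other day. Tumors were excised and weighed after the last treatment, and body weight was monitored.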

B16-F10 [7] = assay: Induction of cell cycle arrest in mouse B16F10 cells assessed as cell accumulation at G1 phase at 12.5 uM incubated for 48 hrs by propidium iodide staining-based flow cytometric analysis (reference value: 59.73%); format: functional
B16-F10 [8] = assay: Induction of apoptosis in mouse B16F10 cells assessed as early apoptosis cells at 3.125 uM incubated for 48 hrs by Annexin-V-FITC/propidium iodide staining-based flow cytometric analysis (reference value: 2.93%); format: functional; method in brief: as §1
Homo sapiens = species on record: Homo sapiens; assay: Selectivity index, ratio of IC50 for COX1 (unknown origin) to IC50 for COX2 (unknown origin)
Method in brief: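 Ratio of COX-1 IC50 to COX-2 IC50, from human COX-1 and human COX-2 inhibitor screening assay kits. Each IC50 is the concentration giving 50% enzyme inhibition, taken as the mean of four determinations.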

B16-F10 [9] = assay: Induction of apoptosis in mouse B16F10 cells assessed as late apoptosis cells at 3.125 uM incubated for 48 hrs by Annexin-V-FITC/propidium iodide staining-based flow cytometric analysis (reference value: 2.88%); format: functional; method in brief: as §1
B16-F10 [10] = assay: Induction of apoptosis in mouse B16F10 cells assessed as viable cells at 12.5 uM incubated for 48 hrs by Annexin-V-FITC/propidium iodide staining-based flow cytometric analysis (reference value: 94%); format: functional; conditions: B16-F10, 48 h, read-out: Activity; method in brief: as §1
B16-F10 [11] = assay: Induction of cell cycle arrest in mouse B16F10 cells assessed as cell accumulation at G2 phase at 6.25 uM incubated for 48 hrs by propidium iodide staining-based flow cytometric analysis (reference value: 22.43%); format: functional
B16-F10 [12] = assay: Antitumor activity against mouse B16F10 cells implanted in nude mouse assessed as decrease in tumor weight at 20 mg/kg, ip administered once per 2 days for 14 days by caliper method relative to control; format: functional, organism-based; method in brief: as §2
B16-F10 [13] = assay: Induction of apoptosis in mouse B16F10 cells assessed as late apoptosis cells at 25 uM incubated for 48 hrs by Annexin-V-FITC/propidium iodide staining-based flow cytometric analysis (reference value: 2.88%); format: functional; method in brief: as §1
B16-F10 [14] = assay: Induction of apoptosis in mouse B16F10 cells assessed as late apoptosis cells at 6.25 uM incubated for 48 hrs in presence of apoptosis inhibitor z-VAD-fmk by Annexin-V-FITC/propidium iodide staining-based flow cytometric analysis (reference value: 3.13%); format: functional
B16-F10 [15] = assay: Induction of apoptosis in mouse B16F10 cells assessed as viable cells at 12.5 uM incubated for 48 hrs in presence of apoptosis inhibitor z-VAD-fmk by Annexin-V-FITC/propidium iodide staining-based flow cytometric analysis (reference value: 92.5%); format: functional; conditions: B16-F10, 48 h, read-out: Activity
B16-F10 [16] = assay: Induction of apoptosis in mouse B16F10 cells incubated for 48 hrs by Annexin-V-FITC/propidium iodide staining-based flow cytometric analysis; format: functional, cell-based; method in brief: as §1
B16-F10 [17] = assay: Induction of apoptosis in mouse B16F10 cells assessed as late apoptosis cells at 3.125 uM incubated for 48 hrs in presence of apoptosis inhibitor z-VAD-fmk by Annexin-V-FITC/propidium iodide staining-based flow cytometric analysis (reference value: 3.13%); format: functional
B16-F10 [18] = assay: Induction of cell cycle arrest in mouse B16F10 cells assessed as cell accumulation at G1 phase at 6.25 uM incubated for 48 hrs by propidium iodide staining-based flow cytometric analysis (reference value: 59.73%); format: functional
B16-F10 [19] = assay: Induction of apoptosis in mouse B16F10 cells assessed as late apoptosis cells at 6.25 uM incubated for 48 hrs by Annexin-V-FITC/propidium iodide staining-based flow cytometric analysis (reference value: 2.88%); format: functional; method in brief: as §1
B16-F10 [20] = assay: Induction of apoptosis in mouse B16F10 cells assessed as viable cells at 25 uM incubated for 48 hrs by Annexin-V-FITC/propidium iodide staining-based flow cytometric analysis (reference value: 94%); format: functional; conditions: B16-F10, 48 h, read-out: Activity; method in brief: as §1
B16-F10 [21] = assay: Induction of apoptosis in mouse B16F10 cells assessed as early apoptosis cells at 6.25 uM incubated for 48 hrs in presence of apoptosis inhibitor z-VAD-fmk by Annexin-V-FITC/propidium iodide staining-based flow cytometric analysis (reference value: 3.83%); format: functional
[22] = target: Prostaglandin G/H synthase 1 (Homo sapiens, UniProt P23219); assay: Inhibition of COX1 (unknown origin) using arachidonic acid as substrate incubated for 10 mins by Ellman's reagent based COX-1/COX-2 ELISA assay
B16-F10 [23] = assay: Induction of apoptosis in mouse B16F10 cells assessed as viable cells at 3.125 uM incubated for 48 hrs by Annexin-V-FITC/propidium iodide staining-based flow cytometric analysis (reference value: 94%); format: functional; conditions: B16-F10, 48 h, read-out: Activity; method in brief: as §1
B16-F10 [24] = assay: Induction of apoptosis in mouse B16F10 cells assessed as early apoptosis cells at 12.5 uM incubated for 48 hrs in presence of apoptosis inhibitor z-VAD-fmk by Annexin-V-FITC/propidium iodide staining-based flow cytometric analysis (reference value: 3.83%); format: functional
B16-F10 [25] = assay: Induction of apoptosis in mouse B16F10 cells assessed as necrosis cells at 6.25 uM incubated for 48 hrs by Annexin-V-FITC/propidium iodide staining-based flow cytometric analysis (reference value: 0.186%); format: functional; method in brief: as §1
B16-F10 [26] = assay: Induction of cell cycle arrest in mouse B16F10 cells assessed as cell accumulation at G1 phase at 3.125 uM incubated for 48 hrs by propidium iodide staining-based flow cytometric analysis (reference value: 59.73%); format: functional

Prostaglandin G/H synthase 1, sequence (P23219 whole entry): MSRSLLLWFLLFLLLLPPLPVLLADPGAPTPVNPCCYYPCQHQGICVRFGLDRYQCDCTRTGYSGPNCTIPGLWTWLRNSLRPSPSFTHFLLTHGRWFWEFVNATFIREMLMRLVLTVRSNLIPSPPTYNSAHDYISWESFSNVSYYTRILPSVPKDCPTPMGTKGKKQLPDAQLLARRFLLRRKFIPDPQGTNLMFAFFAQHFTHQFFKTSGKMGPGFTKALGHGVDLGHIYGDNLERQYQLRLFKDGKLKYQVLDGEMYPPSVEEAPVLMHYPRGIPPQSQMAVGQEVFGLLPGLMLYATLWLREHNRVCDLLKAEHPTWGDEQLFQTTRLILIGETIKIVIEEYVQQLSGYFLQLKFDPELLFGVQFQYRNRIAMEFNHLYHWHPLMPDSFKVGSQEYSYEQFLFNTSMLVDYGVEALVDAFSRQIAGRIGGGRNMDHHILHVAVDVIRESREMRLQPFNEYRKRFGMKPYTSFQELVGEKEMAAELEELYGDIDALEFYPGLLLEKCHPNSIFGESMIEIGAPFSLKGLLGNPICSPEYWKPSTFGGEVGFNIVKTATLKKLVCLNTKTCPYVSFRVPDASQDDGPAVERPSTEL

For `NS(=O)(=O)c1ccc(-n2nc(C(=O)NCCCN3CCOCC3)cc2-c2ccc(C(F)(F)F)cc2)cc1`, the Activity (B16-F10 [1]) was 40.8%, the Retention_time [2] was 39.95 min and the Activity (B16-F10 [3]) was 0.23%. It also gave an Activity (B16-F10 [4]) of 15.23%, a viability at 6.25 µM (B16-F10 [5]) of 77.2% and an Activity (B16-F10 [6]) of 0.48 g. It also gave an Activity (B16-F10 [7]) of 49.08%, an Activity (B16-F10 [8]) of 7.97% and a Ratio IC50 (Homo sapiens) of 189. The Activity (B16-F10 [9]) was 4.9%, the viability at 12.5 µM (B16-F10 [10]) was 73.7% and the Activity (B16-F10 [11]) was 31.04%. For the same molecule, the Activity (B16-F10 [12]) was “Active”, the Activity (B16-F10 [13]) was 6.11% and the Activity (B16-F10 [14]) was 5.34%. For the same molecule, the viability at 12.5 µM (B16-F10 [15]) was 84%, the Activity (B16-F10 [16]) was “Dose-dependent effect” and the Activity (B16-F10 [17]) was 4.52%. For the same molecule, the Activity (B16-F10 [18]) was 50.07%, the Activity (B16-F10 [19]) was 7.9% and the viability at 25 µM (B16-F10 [20]) was 51.8%. For the same molecule, the Activity (B16-F10 [21]) was 5.74%, the IC50 [22] was 32.1 µM and the viability at 3.125 µM (B16-F10 [23]) was 86.5%. The Activity (B16-F10 [24]) was 6.13%, the Activity (B16-F10 [25]) was 0.366% and the Activity (B16-F10 [26]) was 55.36%.
